Laboratory results: ChEMBL document CHEMBL4308879, “Seco-4-methyl-DCK derivatives as potent chemosensitizers” (Bioorg Med Chem Lett, 2019)

What was measured:
[1] = Cytotoxicity against human A2780/TAX cells assessed as survival at 10 uM after 48 hrs by MTT assay relative to control; type: cell-based, A2780/Taxol; conditions: read-out: Survival
Method in brief: (§1)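 Survival ratio (%) determined from the surviving fraction after treatment. Reported as mean of three independent experiments.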

[2] = Cytotoxicity against human T29 cells assessed as survival at 10 uM after 48 hrs by MTT assay relative to control; type: cell-based; conditions: read-out: Survival; method in brief: as §1
A2780/Taxol = test: Reversal ratio of IC50 for paclitaxel-induced cytotoxicity against human A2780/TAX cells in absence of compound to IC50 paclitaxel-induced cytotoxicity against human A2780/TAX cells in presence of compound; type: functional
[3] = Cytotoxicity against HOSEC assessed as survival at 10 uM after 48 hrs by MTT assay relative to control; conditions: human, HOSEC cells; read-out: Survival; method in brief: as §1
[4] = Cytotoxicity against HUVEC assessed as survival at 10 uM after 48 hrs by MTT assay relative to control; type: cell-based; conditions: human, HUVEC cells; read-out: Survival; method in brief: as §1
[5] = Resistance ratio of IC50 for human KBV cells to IC50 for human KB cells; type: functional
KB = test: Cytotoxicity against human KB cells after 48 hrs by MTT assay; type: functional, cell-based
[6] = Reversal ratio of IC50 for vincristine-induced cytotoxicity against human KBV cells in absence of compound to IC50 for vincristine-induced cytotoxicity against human KBV cells in presence of compound; type: functional
[7] = Cytotoxicity against human KBV cells assessed as survival at 10 uM after 48 hrs by MTT assay relative to control; type: cell-based; conditions: read-out: Survival; method in brief: as §1
[8] = Reversal ratio of IC50 for cisplatin-induced cytotoxicity against human A2780/CDDP cells in absence of compound to IC50 for cisplatin-induced cytotoxicity against human A2780/CDDP cells in presence of compound; type: functional
[9] = Cytotoxicity against human A2780/CDDP cells assessed as survival at 10 uM after 48 hrs by MTT assay relative to control; type: cell-based; conditions: read-out: Survival; method in brief: as §1

| Structure (SMILES) | viability at 48 h, 10 µM [1] | viability at 48 h, 10 µM [2] | Ratio IC50 (A2780/Taxol) | viability at 48 h, 10 µM [3] | viability at 48 h, 10 µM [4] | Ratio IC50 [5] | IC50 (KB) | Ratio IC50 [6] | viability at 48 h, 10 µM [7] | Ratio IC50 [8] | viability at 48 h, 10 µM [9] |
| --- | --- | --- | --- | --- | --- | --- | --- | --- | --- | --- | --- |
| CCCc1ccc(C(=O)OCc2c(OCC)ccc3c(C)cc(=O)oc23)cc1 | 84% | 97.2% | 54 | 76% | 78.4% |  |  |  |  |  |  |
| CCOc1ccc2c(C)cc(=O)oc2c1COC(=O)c1c(F)cccc1F | 101% | 94.6% | 72 | 78.2% | 86.3% |  |  |  |  |  |  |
| CCOc1ccc2c(C)cc(=O)oc2c1COC(=O)c1ccc(OC)c(OC)c1 | 83.1% | 86.1% | 101 | 72% | 83.4% |  |  |  |  |  |  |
| CCOc1ccc2c(C)cc(=O)oc2c1COC(=O)c1cccc(OC)c1 | 76.5% | 83.4% | 56 | 68.4% | 79.8% |  |  |  |  |  |  |
| CCCc1ccc(C(=O)OCc2c(OC(C)C)ccc3c(C)cc(=O)oc23)cc1 | 101% | 92.7% | 45 | 87.5% | 82.2% |  |  |  |  |  |  |
| Cc1cc(=O)oc2c(COC(=O)/C=C/c3ccccc3)c(OC(C)C)ccc12 | 103% | 104% | 32 | 105% | 95.9% |  |  |  |  |  |  |
| CCOc1ccc2c(C)cc(=O)oc2c1COC(=O)c1cc(OC)c(OC)c(OC)c1 | 97.6% | 103% | 51 | 86.7% | 99.7% |  |  |  |  |  |  |
| CCOc1ccc2c(C)cc(=O)oc2c1COC(=O)c1ccc(C(C)(C)C)cc1 | 95.1% | 87.1% | 158 | 79.8% | 76% |  |  |  |  |  |  |
| Cc1cc(=O)oc2c(COC(=O)c3ccc(C(C)(C)C)cc3)c(OC(C)C)ccc12 | 104% | 96% | 72 | 90.6% | 83.7% |  |  |  |  |  |  |
| CC[C@]1(O)C[C@H]2CN(CCc3c([nH]c4ccccc34)[C@@](C(=O)OC)(c3cc4c(cc3OC)N(C=O)[C@H]3[C@@](O)(C(=O)OC)[C@H](OC(C)=O)[C@]5(CC)C=CCN6CC[C@]43[C@@H]65)C2)C1 [VINCRISTINE] |  |  |  |  |  | 3173 | 0.21 nM |  |  |  |  |
| COc1cc(C(=O)OCc2c(OC(C)C)ccc3c(C)cc(=O)oc23)cc(OC)c1OC | 94.6% | 81.5% | 354 | 61.7% | 73.1% |  |  | 134 | 96.1% | 0.86 | 65.5% |
| CCOc1ccc2c(C)cc(=O)oc2c1COC(=O)/C=C/c1ccc(Cl)cc1 | 102% | 106% | 14 | 90.7% | 101% |  |  |  |  |  |  |
| CCOc1ccc2c(C)cc(=O)oc2c1COC(=O)/C=C/c1ccccc1 | 98.9% | 98.7% | 97 | 92.2% | 84.7% |  |  |  |  |  |  |
| CCOc1ccc2c(C)cc(=O)oc2c1COC(=O)/C=C/c1ccc(OC)cc1 | 83.6% | 98.9% | 735 | 84.9% | 93.8% |  |  | 793 | 105% | 0.76 | 123% |
| COc1ccc(C(=O)OCc2c(OC(C)C)ccc3c(C)cc(=O)oc23)cc1OC | 102% | 101% | 197 | 107% | 84.2% |  |  |  |  |  |  |
| Cc1cc(=O)oc2c(CO)c(OC(C)C)ccc12 | 94.6% | 88.6% |  | 80.2% | 84.7% |  |  |  |  |  |  |
| CCOc1ccc2c(C)cc(=O)oc2c1COC(=O)c1ccc(Cl)c([N+](=O)[O-])c1 | 78.7% | 72.6% | 31 | 50.1% | 81% |  |  |  |  |  |  |
| Cc1ccc(C(=O)OCc2c(OC(C)C)ccc3c(C)cc(=O)oc23)cc1 | 95.2% | 91.2% | 95 | 79.8% | 75.6% |  |  |  |  |  |  |
| COc1ccc(/C=C/C(=O)OCc2c(OC(C)C)ccc3c(C)cc(=O)oc23)cc1 | 98.1% | 90.4% | 496 | 93.6% | 98.9% |  |  | 1257 | 108% | 0.78 | 131% |
| COc1cc(OC)c(C(=O)OCc2c(OC(C)C)ccc3c(C)cc(=O)oc23)cc1OC | 106% | 90.9% | 161 | 86.3% | 72.7% |  |  |  |  |  |  |
| CCOc1ccc2c(C)cc(=O)oc2c1COC(=O)c1ccc(F)cc1 | 93.4% | 88.6% | 61 | 78.3% | 87.2% |  |  |  |  |  |  |
| Cc1cc(=O)oc2c(COC(=O)c3cccc(N(C)C)c3)c(OC(C)C)ccc12 | 102% | 90.8% | 86 | 76% | 84.8% |  |  |  |  |  |  |
| CCOc1ccc2c(C)cc(=O)oc2c1COC(=O)c1cccc(N(C)C)c1 | 97% | 106% | 224 | 97.2% | 96.3% |  |  | 314 | 104% | 0.83 | 117% |
| CCOc1ccc2c(C)cc(=O)oc2c1COC(=O)CCc1ccc(OC)cc1 | 101% | 91.3% | 6 | 73.5% | 85% |  |  |  |  |  |  |
| CCOc1ccc2c(C)cc(=O)oc2c1COC(=O)c1ccc(C)cc1 | 95.8% | 86.1% | 26 | 64.7% | 77.1% |  |  |  |  |  |  |
| Cc1cc(=O)oc2c(COC(=O)c3ccc(F)cc3)c(OC(C)C)ccc12 | 102% | 85.3% | 93 | 70.5% | 79.7% |  |  |  |  |  |  |
| CCOc1ccc2c(C)cc(=O)oc2c1COC(=O)c1cc(OC)c(OC)cc1OC | 84.1% | 89.5% | 47 | 78.2% | 88.8% |  |  |  |  |  |  |
